In brackets after ≈: the same amount, converted by molar mass.
What was measured:
[1] = test system: Mycobacterium tuberculosis; assay: Antitubercular activity against Mycobacterium tuberculosis H37Rv assessed as growth inhibition after […] by agar microdilution method; assay type: functional
Aspergillus fumigatus = assay: Antifungal activity against Aspergillus fumigatus isolated from patient assessed as growth inhibition after 72 to 96 hrs by microbroth dilution method; assay type: functional
In short: (§1)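 Broth microdilution susceptibility testing following NCCLS guidelines (reference standard M27-A for yeasts), run against a panel of bacterial and fungal strains.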

[2] = test system: Trichophyton mentagrophytes; assay: Antifungal activity against Trichophyton mentagrophytes isolated from patient assessed as growth inhibition after 72 to 96 hrs by microbroth dilution method; assay type: functional; in short: as §1
Pseudomonas aeruginosa = assay: Antibacterial activity against Pseudomonas aeruginosa ATCC BAA427 assessed as growth inhibition after 24 hrs by microbroth dilution method; assay type: functional; conditions: ATCC BAA427, 24 h; in short: as §1
Candida albicans = assay: Antifungal activity against Candida albicans isolated from patient assessed as growth inhibition after 24 to 48 hrs by microbroth dilution method; assay type: functional; in short: as §1
Staphylococcus aureus = assay: Antibacterial activity against Staphylococcus aureus ATCC 25923 assessed as growth inhibition after 24 hrs by microbroth dilution method; assay type: functional; conditions: ATCC 25923, 24 h; in short: as §1
Sporothrix schenckii = assay: Antifungal activity against Sporothrix schenckii isolated from patient assessed as growth inhibition after 72 to 96 hrs by microbroth dilution method; assay type: functional; in short: as §1
Klebsiella pneumoniae = assay: Antibacterial activity against Klebsiella pneumoniae ATCC 27736 assessed as growth inhibition after 24 hrs by microbroth dilution method; assay type: functional; conditions: ATCC 27736, 24 h; in short: as §1
Candida parapsilosis = assay: Antifungal activity against Candida parapsilosis ATCC 22019 assessed as growth inhibition after 24 to 48 hrs by microbroth dilution method; assay type: functional; conditions: Lodderomyces parapsilosis; in short: as §1
Escherichia coli = assay: Antibacterial activity against Escherichia coli ATCC 9637 assessed as growth inhibition after 24 hrs by microbroth dilution method; assay type: functional; conditions: W; in short: as §1
Cryptococcus neoformans = assay: Antifungal activity against Cryptococcus neoformans CDRI isolate assessed as growth inhibition after 24 to 48 hrs by microbroth dilution method; assay type: functional; in short: as §1
[3] = Cytotoxicity against African green monkey Vero cells after 24 hrs by MTS assay; assay type: cell-based; conditions: chlorocebus sabaeus
[4] = Selectivity index, ratio of CC50 for African green monkey Vero cells to MIC for Mycobacterium tuberculosis H37Rv; assay type: functional
[5] = Mean residence time in Sprague-Dawley rat at 10 mg/kg, po; assay type: ADME, organism-based; design: dose 10 mg/kg, route oral; conditions: in vivo
In short: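 Male Sprague-Dawley rats were given a single oral dose of 10 mg/kg. Serum concentration-time profiles were followed, and pharmacokinetic parameters, including mean residence time and clearance, were derived from them.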

Clc1ccc(COc2ccc(/C=C/CCn3nnc4ccccc43)cc2)cc1
MIC [1]: > 12.5 µg/mL

Clc1ccc(COc2ccc(C(C3CC3)n3cncn3)cc2)cc1 (stereo not given)
MIC [1]: 12.5 µg/mL (≈ 36.8 µM)

COc1ccc(COc2ccc(C(C3CC3)n3ccnc3)cc2)cc1 (stereo not given)
MIC (Aspergillus fumigatus): 6.25 µg/mL (≈ 18.7 µM)
MIC [2]: 3.12 µg/mL (≈ 9.33 µM)
MIC (Pseudomonas aeruginosa): 50 µg/mL (≈ 150 µM)
MIC (Candida albicans): 25 µg/mL (≈ 74.8 µM)
MIC (Staphylococcus aureus): 25 µg/mL (≈ 74.8 µM)
MIC (Sporothrix schenckii): 3.12 µg/mL (≈ 9.33 µM)
MIC [1]: 12.5 µg/mL (≈ 37.4 µM)
MIC (Klebsiella pneumoniae): 25 µg/mL (≈ 74.8 µM)
MIC (Candida parapsilosis): 50 µg/mL (≈ 150 µM)
MIC (Escherichia coli): > 50 µg/mL
MIC (Cryptococcus neoformans): 50 µg/mL (≈ 150 µM)

c1ccc(COc2ccc(C(Nn3cnnc3)C3CC3)cc2)cc1 (stereo not given)
MIC [1]: > 12.5 µg/mL

c1ccc(COc2ccc(C(C3CC3)n3cnc4ccccc43)cc2)cc1 (stereo not given)
MIC [1]: 12.5 µg/mL (≈ 35.3 µM)

OC(Cn1cncn1)(Cn1cncn1)c1ccc(F)cc1F [FLUCONAZOLE]
MIC (Aspergillus fumigatus): > 32 µg/mL
MIC [2]: 16 µg/mL (≈ 52.2 µM)
MIC (Candida albicans): 1 µg/mL (≈ 3.27 µM)
MIC (Sporothrix schenckii): 4 µg/mL (≈ 13.1 µM)
MIC [1]: 2.83 µg/mL (≈ 9.22 µM)
MIC (Candida parapsilosis): 0.5 µg/mL (≈ 1.63 µM)
MIC (Cryptococcus neoformans): 2 µg/mL (≈ 6.53 µM)

c1ccc2oc(NC(c3ccc(OCc4ccc(OCCN5CCCCC5)cc4)cc3)C3CC3)nc2c1 (stereo not given)
MIC (Aspergillus fumigatus): > 50 µg/mL
MIC [2]: 12.5 µg/mL (≈ 25.1 µM)
MIC (Pseudomonas aeruginosa): > 50 µg/mL
MIC (Candida albicans): 12.5 µg/mL (≈ 25.1 µM)
MIC (Staphylococcus aureus): 25 µg/mL (≈ 50.2 µM)
MIC (Sporothrix schenckii): 25 µg/mL (≈ 50.2 µM)
MIC [1]: 6.25 µg/mL (≈ 12.6 µM)
MIC (Klebsiella pneumoniae): > 50 µg/mL
MIC (Candida parapsilosis): 50 µg/mL (≈ 100 µM)
MIC (Escherichia coli): > 50 µg/mL
CC50 at 24 h [3]: 11.7 µg/mL (≈ 23.5 µM)
Selectivity Index [4]: 1.87
MIC (Cryptococcus neoformans): 50 µg/mL (≈ 100 µM)

OC(c1ccc(OCc2ccc(OCCN3CCCCC3)cc2)cc1)C1CC1 (stereo not given)
MIC [1]: 3.12 µg/mL (≈ 8.18 µM)
CC50 at 24 h [3]: > 50 µg/mL
Selectivity Index [4]: >10

Clc1ccc(COc2ccc(/C=C/CCn3cnc4ccccc43)cc2)cc1
MIC [1]: 6.25 µg/mL (≈ 16.1 µM)

O=[N+]([O-])c1cn(CC/C=C/c2ccc(OCc3ccc(F)cc3)cc2)cn1
MIC [1]: 50 µg/mL (≈ 136 µM)

c1ccc2sc(NC(c3ccc(OCc4ccc(OCCN5CCCCC5)cc4)cc3)C3CC3)nc2c1 (stereo not given)
MIC [1]: 12.5 µg/mL (≈ 24.3 µM)

O=[N+]([O-])c1cn(C(c2ccc(OCc3ccc(F)cc3)cc2)C2CC2)cn1 (stereo not given)
MIC [1]: 12.5 µg/mL (≈ 34 µM)

ClCC/C=C/c1ccc(OCc2ccc(OCCN3CCCCC3)cc2)cc1
MIC [1]: 4.46 µg/mL (≈ 11.2 µM)

Brc1ccc(COc2ccc(/C=C/CCn3cncn3)cc2)cc1
MIC [1]: 4.78 µg/mL (≈ 12.4 µM)

O=[N+]([O-])c1cnc(NC(c2ccc(OCc3ccccc3)cc2)C2CC2)s1 (stereo not given)
MIC [1]: > 25 µg/mL

Cc1cnn(C(c2ccc(OCc3ccc(Br)cc3)cc2)C2CC2)c1 (stereo not given)
MIC [1]: > 50 µg/mL

Cc1cnn(C(c2ccc(OCc3ccccc3Cl)cc2)C2CC2)c1 (stereo not given)
MIC [1]: 12.5 µg/mL (≈ 35.4 µM)

Cc1cnn(CC/C=C/c2ccc(OCc3ccc(Br)cc3)cc2)c1
MRT [5]: 7.17 h

Fc1ccc2nc(NC(c3ccc(OCc4ccc(OCCN5CCCCC5)cc4)cc3)C3CC3)sc2c1 (stereo not given)
MIC [1]: 6.25 µg/mL (≈ 11.8 µM)
CC50 at 24 h [3]: 4.93 µg/mL (≈ 9.27 µM)
Selectivity Index [4]: 0.78

c1ccc(COc2ccc(C(C3CC3)n3ccnc3)cc2)cc1 (stereo not given)
MIC [1]: 12.5 µg/mL (≈ 41.1 µM)

C(=C\c1ccc(OCc2ccccc2)cc1)/CCSc1nc2ccccc2s1
MRT [5]: 6.02 h

Brc1ccc(COc2ccc(C(C3CC3)n3cncn3)cc2)cc1 (stereo not given)
MIC [1]: 25 µg/mL (≈ 65.1 µM)

CCCCSc1nc2ccccc2n1CC/C=C/c1ccc(OCc2ccccc2)cc1
MIC [1]: > 12.5 µg/mL

Clc1ccccc1C(c1ccccc1)(c1ccccc1)n1ccnc1 [CLOTRIMAZOLE]
MIC (Aspergillus fumigatus): 8 µg/mL (≈ 23.2 µM)
MIC [2]: 2 µg/mL (≈ 5.8 µM)
MIC (Candida albicans): 0.25 µg/mL (≈ 0.725 µM)
MIC (Sporothrix schenckii): 4 µg/mL (≈ 11.6 µM)
MIC (Candida parapsilosis): 1 µg/mL (≈ 2.9 µM)
MIC (Cryptococcus neoformans): 0.25 µg/mL (≈ 0.725 µM)

NNC(=O)c1ccncc1 [ISONIAZID]
MIC [1]: 0.025 µg/mL (≈ 0.182 µM)

c1ccc2sc(SC(c3ccc(OCc4ccc(OCCN5CCCCC5)cc4)cc3)C3CC3)nc2c1 (stereo not given)
MIC (Aspergillus fumigatus): 25 µg/mL (≈ 47.1 µM)
MIC [2]: 6.25 µg/mL (≈ 11.8 µM)
MIC (Pseudomonas aeruginosa): > 50 µg/mL
MIC (Candida albicans): 6.25 µg/mL (≈ 11.8 µM)
MIC (Staphylococcus aureus): 12.5 µg/mL (≈ 23.6 µM)
MIC (Sporothrix schenckii): 12.5 µg/mL (≈ 23.6 µM)
MIC [1]: 3.12 µg/mL (≈ 5.88 µM)
MIC (Klebsiella pneumoniae): > 50 µg/mL
MIC (Candida parapsilosis): > 50 µg/mL
MIC (Escherichia coli): > 50 µg/mL
CC50 at 24 h [3]: 100 µg/mL (≈ 188 µM)
Selectivity Index [4]: 32.2
MIC (Cryptococcus neoformans): 50 µg/mL (≈ 94.2 µM)

c1cc(OCCN2CCCCC2)ccc1COc1ccc(C(Nn2cnnc2)C2CC2)cc1 (stereo not given)
MIC [1]: 50 µg/mL (≈ 112 µM)

c1ccc(COc2ccc(C(Nc3nc4ccccc4s3)C3CC3)cc2)cc1 (stereo not given)
MRT [5]: 7.9 h

c1ccc(COc2ccc(C(C3CC3)n3cncn3)cc2)cc1 (stereo not given)
MIC [1]: > 12.5 µg/mL

C(=C\c1ccc(OCc2ccccc2)cc1)/CCn1cnc2ccccc21
MRT [5]: 3.22 h

c1ccc2[nH]c(SC(c3ccc(OCc4ccc(OCCN5CCCCC5)cc4)cc3)C3CC3)nc2c1 (stereo not given)
MIC [1]: > 50 µg/mL

c1ccc2c(c1)ncn2C(c1ccc(OCc2ccc(OCCN3CCCCC3)cc2)cc1)C1CC1 (stereo not given)
MIC [1]: 12.5 µg/mL (≈ 26 µM)

CC[C@@H](CO)NCCN[C@@H](CC)CO [ETHAMBUTOL]
MIC [1]: 2 µg/mL (≈ 9.79 µM)

COc1ccc(COc2ccc(C(C3CC3)n3cnc4ccccc43)cc2)cc1 (stereo not given)
MIC [1]: > 12.5 µg/mL

CC1(C)S[C@@H]2[C@H](NC(=O)[C@H](N)c3ccccc3)C(=O)N2[C@H]1C(=O)O [AMPICILLIN]
MIC (Pseudomonas aeruginosa): > 50 µg/mL
MIC (Staphylococcus aureus): 0.04 µg/mL (≈ 0.114 µM)
MIC (Klebsiella pneumoniae): 50 µg/mL (≈ 143 µM)
MIC (Escherichia coli): 3.12 µg/mL (≈ 8.93 µM)

C(=C\c1ccc(OCc2ccccc2)cc1)/CCSc1nc2ccccc2[nH]1
MIC [1]: > 25 µg/mL

C(=C\c1ccc(OCc2ccccc2)cc1)/CCn1cncn1
MIC [1]: > 25 µg/mL

COc1ccc(COc2ccc(/C=C/CCSc3nc4ccccc4[nH]3)cc2)cc1
MIC [1]: > 12.5 µg/mL

Reference: ChEMBL document CHEMBL2440028, “Identification of 1-[4-Benzyloxyphenyl)-but-3-enyl]-1H-azoles as New Class of Antitubercular and Antimicrobial Agents” (ACS Med Chem Lett, 2013)
